In ChEMBL document CHEMBL5303300, “EUbOPEN Chemogenomics Library - Multiplex” (2023):
“And” between values parts separate entries of the source, which are not always exact repeats. Equal values may be shown once.

System: U2OS
Test: Multiplex assay against U2OS
Format: toxicity, cell-based
Details: human, number of replicates 2
In short: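 With compound added, live cells were imaged on a CQ1 microscope at 37°C and 5% CO2; staining with Hoechst33342, BioTracker Green Microtubule Cytoskeleton Dye, MitoTracker Red and Annexin V Alexa Fluor 680 had been done at seeding. The CellPathfinder machine-learning gating scheme split cells into Hoechst high-intensity objects or normal cells, normal cells into healthy, pyknosed or fragmented nuclei, and pyknosed cells into mitotic or apoptotic. The tubulin, mitochondrial-mass and membrane-permeability phenotypes are per cents of healthy-nucleus cells.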

[1] = 12 h, 1 µM, compound concentration 1 uM
[2] = 12 h, 10 µM, compound concentration 10 uM
[3] = 24 h, 1 µM, compound concentration 1 uM
[4] = 24 h, 10 µM, compound concentration 10 uM
[5] = 48 h, 1 µM, compound concentration 1 uM
[6] = 48 h, 10 µM, compound concentration 10 uM

COc1ccc(NC(=O)c2ccc(-c3ccc(-c4noc(C)n4)cc3C)cc2)cc1OCCN(C)C.Cl
Population Apoptotic (%) [1]: 40% and 45% | Population Healthy Nuclei (%) [1]: 61% and 83% | Population Hoechst High Intensity Objects (%) [1]: 0% | Population Membrane Permeable-Phenotype (%) [1]: 5% and 4% | Population Mitochondria Different-Phenotype (%) [1]: 5% and 13% | Population Mitotic Cells (%) [1]: 60% and 55% | Population Normal (%) [1]: 100% | Population Pyknosed Nuclei (%) [1]: 16% and 11% | Population Tubulin-Different-Phenotype (%) [1]: 36% and 40% | Population Apoptotic (%) [2]: 76% and 60% | Population Fragmented Nuclei (%) [2]: 10% and 23% | Population Healthy Nuclei (%) [2]: 43% and 51% | Population Hoechst High Intensity Objects (%) [2]: 1% and 0% | Population Membrane Permeable-Phenotype (%) [2]: 34% and 30% | Population Mitochondria Different-Phenotype (%) [2]: 67% and 85% | Population Mitotic Cells (%) [2]: 23% and 40% | Population Normal (%) [2]: 98% and 100% | Population Pyknosed Nuclei (%) [2]: 46% and 25% | Population Tubulin-Different-Phenotype (%) [2]: 93% and 100% | Population Apoptotic (%) [3]: 55% and 51% | Population Healthy Nuclei (%) [3]: 55% and 78% | Population Hoechst High Intensity Objects (%) [3]: 2% and 0% | Population Membrane Permeable-Phenotype (%) [3]: 5% | Population Mitochondria Different-Phenotype (%) [3]: 15% and 17% | Population Mitotic Cells (%) [3]: 44% and 48% | Population Normal (%) [3]: 97% and 99% | Population Pyknosed Nuclei (%) [3]: 25% and 15% | Population Tubulin-Different-Phenotype (%) [3]: 35% and 34% | Population Apoptotic (%) [4]: 63% and 86% | Population Fragmented Nuclei (%) [4]: 16% and 6% | Population Healthy Nuclei (%) [4]: 32% | Population Hoechst High Intensity Objects (%) [4]: 0% | Population Membrane Permeable-Phenotype (%) [4]: 58% and 79% | Population Mitochondria Different-Phenotype (%) [4]: 75% and 89% | Population Mitotic Cells (%) [4]: 36% and 13% | Population Normal (%) [4]: 100% and 99% | Population Pyknosed Nuclei (%) [4]: 51% and 61% | Population Tubulin-Different-Phenotype (%) [4]: 100% and 98% | Population Apoptotic (%) [5]: 77% and 72% | Population Fragmented Nuclei (%) [5]: 16% and 7% | Population Healthy Nuclei (%) [5]: 65% and 77% | Population Hoechst High Intensity Objects (%) [5]: 2% and 0% | Population Membrane Permeable-Phenotype (%) [5]: 6% | Population Mitochondria Different-Phenotype (%) [5]: 3% and 12% | Population Mitotic Cells (%) [5]: 22% and 27% | Population Normal (%) [5]: 98% and 100% | Population Pyknosed Nuclei (%) [5]: 18% and 15% | Population Tubulin-Different-Phenotype (%) [5]: 37% and 40% | Population Apoptotic (%) [6]: 95% and 98% | Population Fragmented Nuclei (%) [6]: 21% and 14% | Population Healthy Nuclei (%) [6]: 18% and 6% | Population Hoechst High Intensity Objects (%) [6]: 2% and 1% | Population Membrane Permeable-Phenotype (%) [6]: 85% and 92% | Population Mitochondria Different-Phenotype (%) [6]: 71% and 100% | Population Mitotic Cells (%) [6]: 4% and 1% | Population Normal (%) [6]: 97% and 98% | Population Pyknosed Nuclei (%) [6]: 59% and 79% | Population Tubulin-Different-Phenotype (%) [6]: 100% and 92%

CN(C)CCN(Cc1ccc(-c2ccc(CNCCc3ccccc3)cc2)cc1)C(=O)CCC1CCCC1.Cl.Cl
Population Apoptotic (%) [1]: 77% and 66% | Population Fragmented Nuclei (%) [1]: 17% and 9% | Population Healthy Nuclei (%) [1]: 55% and 78% | Population Hoechst High Intensity Objects (%) [1]: 0% | Population Membrane Permeable-Phenotype (%) [1]: 0% and 6% | Population Mitochondria Different-Phenotype (%) [1]: 36% and 27% | Population Mitotic Cells (%) [1]: 22% and 33% | Population Normal (%) [1]: 100% | Population Pyknosed Nuclei (%) [1]: 26% and 11% | Population Tubulin-Different-Phenotype (%) [1]: 42% and 43% | Population Apoptotic (%) [2]: 100% and 99% | Population Fragmented Nuclei (%) [2]: 7% and 5% | Population Healthy Nuclei (%) [2]: 11% and 13% | Population Hoechst High Intensity Objects (%) [2]: 0% and 2% | Population Membrane Permeable-Phenotype (%) [2]: 100% | Population Mitochondria Different-Phenotype (%) [2]: 100% and 88% | Population Mitotic Cells (%) [2]: 0% | Population Normal (%) [2]: 100% and 97% | Population Pyknosed Nuclei (%) [2]: 80% and 81% | Population Tubulin-Different-Phenotype (%) [2]: 100% and 88% | Population Apoptotic (%) [3]: 78% and 64% | Population Fragmented Nuclei (%) [3]: 10% and 23% | Population Healthy Nuclei (%) [3]: 73% and 44% | Population Hoechst High Intensity Objects (%) [3]: 0% | Population Membrane Permeable-Phenotype (%) [3]: 7% and 5% | Population Mitochondria Different-Phenotype (%) [3]: 39% and 57% | Population Mitotic Cells (%) [3]: 21% and 35% | Population Normal (%) [3]: 100% | Population Pyknosed Nuclei (%) [3]: 16% and 32% | Population Tubulin-Different-Phenotype (%) [3]: 44% and 36% | Population Apoptotic (%) [4]: 100% and 96% | Population Healthy Nuclei (%) [4]: 3% and 6% | Population Hoechst High Intensity Objects (%) [4]: 0% and 3% | Population Membrane Permeable-Phenotype (%) [4]: 100% | Population Mitochondria Different-Phenotype (%) [4]: 100% and 88% | Population Mitotic Cells (%) [4]: 0% and 3% | Population Normal (%) [4]: 100% and 96% | Population Pyknosed Nuclei (%) [4]: 76% and 87% | Population Tubulin-Different-Phenotype (%) [4]: 100% and 88% | Population Apoptotic (%) [5]: 80% and 83% | Population Fragmented Nuclei (%) [5]: 26% and 10% | Population Healthy Nuclei (%) [5]: 34% and 70% | Population Hoechst High Intensity Objects (%) [5]: 0% | Population Mitotic Cells (%) [5]: 20% and 16% | Population Normal (%) [5]: 100% | Population Pyknosed Nuclei (%) [5]: 40% and 18% | Population Tubulin-Different-Phenotype (%) [5]: 58% and 62% | Population Apoptotic (%) [6]: 93% and 97% | Population Fragmented Nuclei (%) [6]: 8% and 14% | Population Hoechst High Intensity Objects (%) [6]: 0% and 1% | Population Membrane Permeable-Phenotype (%) [6]: 100% | Population Mitochondria Different-Phenotype (%) [6]: 100% | Population Mitotic Cells (%) [6]: 6% and 2% | Population Normal (%) [6]: 100% and 98% | Population Pyknosed Nuclei (%) [6]: 66% and 80% | Population Tubulin-Different-Phenotype (%) [6]: 100%
